Test [1] has as its system Plasmodium falciparum 3D7. Briefly: Inhibition of 20S proteasome beta 2 subunit from bortezomib resistant Plasmodium falciparum 3D7 trophozoite infected erythrocytes assessed as inhibition of BMV037 probe labeling at 1 to 10 uM incubated for 1 hr by SDS-PAGE analysis. The note with it: dose 1-10 µM.
The target of test [2] is T1, Proteasome subunit beta type-9 (Homo sapiens) (UniProt P28065).
T1 sequence (whole entry): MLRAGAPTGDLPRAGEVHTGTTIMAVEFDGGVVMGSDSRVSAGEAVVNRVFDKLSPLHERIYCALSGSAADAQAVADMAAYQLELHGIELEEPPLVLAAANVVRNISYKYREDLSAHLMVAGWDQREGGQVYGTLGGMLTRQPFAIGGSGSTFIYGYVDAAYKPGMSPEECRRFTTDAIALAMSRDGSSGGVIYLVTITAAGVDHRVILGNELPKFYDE
Nature of the test: Inhibition of human 20S immunoproteasome beta 1 subunit assessed as inhibition of BMV037 probe labeling at 1 to 10 uM incubated for 1 hr by SDS-PAGE analysis. The note with it: dose 1-10 µM. In short, it runs like this: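 Purified human immuno-20S (20 nM) was incubated with compound at 37°C for 1 h, then labelled with 10 µM BMV037 at 37°C for 2 h. Samples were run on 4-12% Bis-Tris gel with MES buffer, and active subunits were visualised by Cy5 fluorescence.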

The target of test [3] is T2, Proteasome subunit beta type-7 (Homo sapiens, UniProt Q99436).
T2 sequence (Q99436 whole entry): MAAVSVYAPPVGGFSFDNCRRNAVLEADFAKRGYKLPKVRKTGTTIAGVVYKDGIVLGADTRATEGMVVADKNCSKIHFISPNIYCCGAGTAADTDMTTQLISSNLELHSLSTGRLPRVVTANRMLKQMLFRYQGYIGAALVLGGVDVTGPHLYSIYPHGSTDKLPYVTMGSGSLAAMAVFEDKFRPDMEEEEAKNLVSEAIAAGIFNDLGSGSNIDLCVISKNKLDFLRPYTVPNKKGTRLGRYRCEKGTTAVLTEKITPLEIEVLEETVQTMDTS
Briefly: Inhibition of human 20S constitutive proteasome beta 2 subunit trypsin-like activity using fluorogenic peptide Ac-WLR-AMC as substrate in presence of PA28alpha incubated for 1 to 2 hrs by fluorescence microplate reader assay.

Test [4] is described as follows: Binding affinity to Plasmodium falciparum 20S proteasome beta 2 subunit assessed as equilibrium constant using fluorogenic peptide Ac-WLR-AMC as substrate in presence of PA28alpha by fluorescence based microplate reader assay.
Test [5] relates to Plasmodium falciparum. Briefly: Synergistic antiplasmodial activity against DHA-resistant and sorbitol synchronized ring stage forms of Plasmodium falciparum Cam3.II^R539T expressing K13 mutant assessed as reduction in parasitemia incubated for 3 hrs in presence of DHA by pulse exposure based Syto-61 staining dye based flow cytometry analysis. Type of test: functional, organism-based. (Flow cytometry measures light scatter and fluorescence of single cells or particles in a stream.)

Test [6] concerns Plasmodium falciparum. Briefly: Binding affinity to Plasmodium falciparum 20S proteasome beta 2 subunit assessed as half-life using fluorogenic peptide Ac-WLR-AMC as substrate in presence of PA28alpha by fluorescence based microplate reader assay.
In test [7] the target is T3, Proteasome Macropain subunit MB1 (Homo sapiens) (UniProt P28074).
T3 sequence (whole entry): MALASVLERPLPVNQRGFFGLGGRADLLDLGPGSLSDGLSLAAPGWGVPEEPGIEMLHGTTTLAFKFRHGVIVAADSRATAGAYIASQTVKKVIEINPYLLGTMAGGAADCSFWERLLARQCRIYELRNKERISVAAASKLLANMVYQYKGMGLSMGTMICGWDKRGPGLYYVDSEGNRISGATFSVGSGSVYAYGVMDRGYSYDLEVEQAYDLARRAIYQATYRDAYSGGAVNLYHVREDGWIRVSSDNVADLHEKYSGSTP
Briefly: Binding affinity to human 20S constitutive proteasome beta 5 subunit assessed as half-life using fluorogenic peptide Ac-WLA-AMC as substrate in presence of PA28alpha by fluorescence based microplate reader assay.

Test [8] deals with T3, Proteasome Macropain subunit MB1 (Homo sapiens). Nature of the test: Inhibition of human 20S constitutive proteasome beta 5 subunit assessed as inhibition of BMV037 probe labeling at 1 to 10 uM incubated for 1 hr by SDS-PAGE analysis. Particulars: dose 1-10 µM. The essentials: (§1)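 Purified human constitutive 20S (20 nM) was treated with compound at 37°C for 1 h, then labelled with 10 µM BMV037 at 37°C for 2 h. Samples were run on 10% Bis-Tris gel with MOPS buffer, and active subunits were detected by Cy5 fluorescence scan.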

Test [9] concerns Plasmodium falciparum. Briefly: Inhibition of proteasome in Plasmodium falciparum trophozoite stage transfected with GFP-DD assessed as reduction in GFP-DD fusion protein degradation at 0.02 to 0.5 uM incubated for 3 hrs in absence of Shield-1 by Western blot analysis. The note with it: dose 0.02-0.5 µM. The essentials: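 GFP-DD reporter parasites were held in Shield-1 for 24 h, washed out, then treated as trophozoites (5% hematocrit, 5% parasitemia) with compound for 3 h at 37°C. […] Representative of four independent experiments.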
For orientation: In western blotting, separated proteins are transferred to a membrane and probed.

Test [10] has as its system Plasmodium falciparum. Briefly: Binding affinity to Plasmodium falciparum 20S proteasome beta 5 subunit assessed as half-life using fluorogenic peptide Ac-WLA-AMC as substrate in presence of PA28alpha by fluorescence based microplate reader assay.
Test [11] concerns the target T4, Proteasome component C5 (Homo sapiens) (UniProt P20618).
T4 sequence (whole entry): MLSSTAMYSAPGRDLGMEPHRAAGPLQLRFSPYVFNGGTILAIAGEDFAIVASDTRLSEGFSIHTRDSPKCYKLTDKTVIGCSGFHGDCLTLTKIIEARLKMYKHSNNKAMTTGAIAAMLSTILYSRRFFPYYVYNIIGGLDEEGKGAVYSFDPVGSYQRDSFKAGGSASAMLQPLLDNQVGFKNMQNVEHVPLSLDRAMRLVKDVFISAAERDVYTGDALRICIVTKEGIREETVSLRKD
Nature of the test: Inhibition of human 20S constitutive proteasome beta 1 subunit assessed as inhibition of BMV037 probe labeling at 1 to 10 uM incubated for 1 hr by SDS-PAGE analysis. The note with it: dose 1-10 µM. The essentials: as §1

Test [12] concerns Plasmodium falciparum 3D7. Briefly: Inhibition of 20S proteasome beta 2 subunit in bortezomib-resistant Plasmodium falciparum 3D7 assessed as inhibition of BMV037 probe labeling at 1 to 10 uM incubated for 1 hr by SDS-PAGE analysis. Particulars: dose 1-10 µM.
In test [13] the target is T3, Proteasome Macropain subunit MB1 (Homo sapiens). Briefly: Inhibition of human 20S constitutive proteasome beta 5 subunit assessed as inhibition of BMV037 probe labeling at 1 uM incubated for 1 hr by SDS-PAGE analysis. In short, it runs like this: as §1
Test [14] concerns Plasmodium falciparum 3D7. Briefly: Inhibition of 20S proteasome beta 5 subunit from bortezomib resistant Plasmodium falciparum 3D7 trophozoite infected erythrocytes assessed as inhibition of BMV037 probe labeling at 1 to 10 uM incubated for 1 hr by SDS-PAGE analysis. The note with it: dose 1-10 µM.
Test [15] has as its system Plasmodium falciparum. Briefly: Inhibition of proteasome in Plasmodium falciparum trophozoite stage transfected with GFP-DD assessed as reduction in GFP-DD fusion protein degradation at 0.2 to 0.5 uM incubated for 3 hrs in absence of Shield-1 by Western blot analysis. The note with it: dose 0.2-0.5 µM. In short, it runs like this:
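GFP-DD reporter parasites were held in Shield-1 for 24 h, then washed out. Trophozoites at 5% hematocrit and 5% parasitemia were exposed to compound for 3 h at 37°C. Saponin-isolated parasites were lysed and blotted with anti-GFP (1:1000), with anti-PfBiP as loading control. Representative of four independent experiments.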

The target of test [16] is T3, Proteasome Macropain subunit MB1 (Homo sapiens). Nature of the test: Inhibition of human 20S constitutive proteasome beta 5 subunit assessed as inhibition of BMV037 probe labeling at 10 uM incubated for 1 hr by SDS-PAGE analysis. In short, it runs like this: as §1

Structures are written as SMILES. Active and inactive are the calls of the source. The calls are words filed in the database; no cut-off is given here.

The term IC50 denotes the concentration needed to halve the response being measured. Usually Ki stands for a dissociation constant, usually derived from enzyme kinetics or from competition with a known ligand. For the compound `CC(C)C[C@H](NC(=O)[C@H](Cc1ccccc1)NC(=O)Cc1ccc(O)cc1)B(O)O`, the inhibition result (in [1]; in test [2]; in [8]; with Plasmodium falciparum [9]; in test [11]; in test [12]) was “Active” each time. Moreover, the half-inhibitory concentration (IC50) in test [3] came to 680 nM. In test [4], the Ki was found to be 6.4 nM. Further, the result in the test with Plasmodium falciparum [5] was Active. The T1/2 stood at 1.08 h with Plasmodium falciparum [6], 1.77 h in [7] and 1.08 h with Plasmodium falciparum [10].
Consider `Cc1ccc(S(=O)(=O)N[C@@H](CC(=O)NCC(C)(C)C)C(=O)N[C@@H](Cc2ccccc2)C(=O)N[C@@H](CC(C)C)B(O)O)cc1`, for which the inhibition entry in test [1], in [2], in test [14], in [8], in test [11] and in [12] was “Active” each time. Moreover, in test [13], the inhibition entry was “inactive”. Also, the IC50 in [3] came out at 440 nM.
Regarding `CC(=O)N1CCC[C@@H]1C(=O)N[C@@H](C)C(=O)N[C@@H](Cc1ccccc1)B(O)O`, the 50% inhibitory concentration (IC50) in test [3] was greater than 10000 nM. Moreover, the outcome in the test on Plasmodium falciparum [5] was Active. The inhibition entry (in test [14]; in the test with Plasmodium falciparum [15]) was “Active” throughout. Also, the inhibition result in test [16] is “inactive”.

Values taken from ChEMBL document CHEMBL4680111, “Target Validation and Identification of Novel Boronate Inhibitors of the Plasmodium falciparum Proteasome” (J Med Chem, 2018).
